# Assay results: the M2OR odorant receptor database
# How the values were obtained:
# Details in all cases: stereoisomer not certain
# UniProt Q8VG27 = target: T1, UniProt Q8VG27
# T1 sequence (whole entry): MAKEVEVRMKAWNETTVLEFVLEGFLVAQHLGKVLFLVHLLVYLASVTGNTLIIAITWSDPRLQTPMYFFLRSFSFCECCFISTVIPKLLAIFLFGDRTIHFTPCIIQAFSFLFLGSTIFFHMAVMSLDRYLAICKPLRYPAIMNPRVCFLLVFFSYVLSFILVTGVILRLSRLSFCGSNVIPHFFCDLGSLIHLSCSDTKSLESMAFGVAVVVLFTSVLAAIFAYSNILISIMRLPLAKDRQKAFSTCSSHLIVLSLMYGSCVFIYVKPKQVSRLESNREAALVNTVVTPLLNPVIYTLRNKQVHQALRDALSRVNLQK
# Procedure, shortened: (§1)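 Whether a receptor–molecule pair is responsive (active) rests on the original authors' judgment that its measured signal was statistically different from baseline. Pairs without that judgment are non-responsive (inactive). Sources used varied assay methods, commonly transient luciferase assays in mammalian cell lines.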
# UniProt Q8VG53 = target: T2, UniProt Q8VG53
# T2 sequence (whole entry): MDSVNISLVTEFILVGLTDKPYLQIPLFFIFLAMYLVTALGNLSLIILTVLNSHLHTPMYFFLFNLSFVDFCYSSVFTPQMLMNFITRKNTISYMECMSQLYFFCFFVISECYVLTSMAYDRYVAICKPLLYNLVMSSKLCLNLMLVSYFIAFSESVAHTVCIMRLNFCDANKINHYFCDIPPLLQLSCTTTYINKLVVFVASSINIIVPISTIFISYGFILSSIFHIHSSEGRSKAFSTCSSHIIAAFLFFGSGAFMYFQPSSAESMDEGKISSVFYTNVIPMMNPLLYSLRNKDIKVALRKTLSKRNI
# Procedure, shortened: as §1
# UniProt Q8VG64 = target: T3, UniProt Q8VG64
# T3 sequence (whole entry): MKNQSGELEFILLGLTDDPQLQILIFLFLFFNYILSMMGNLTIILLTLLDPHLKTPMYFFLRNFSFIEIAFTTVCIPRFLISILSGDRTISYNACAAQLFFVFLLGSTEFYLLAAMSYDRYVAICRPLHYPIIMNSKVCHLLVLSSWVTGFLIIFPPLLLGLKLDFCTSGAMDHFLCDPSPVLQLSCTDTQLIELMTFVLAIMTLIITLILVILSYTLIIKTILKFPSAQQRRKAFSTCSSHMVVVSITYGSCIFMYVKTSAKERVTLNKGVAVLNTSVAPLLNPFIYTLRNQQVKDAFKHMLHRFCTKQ
# Procedure, shortened: as §1
# UniProt Q8VGB9 = target: T4, UniProt Q8VGB9
# T4 sequence (whole entry): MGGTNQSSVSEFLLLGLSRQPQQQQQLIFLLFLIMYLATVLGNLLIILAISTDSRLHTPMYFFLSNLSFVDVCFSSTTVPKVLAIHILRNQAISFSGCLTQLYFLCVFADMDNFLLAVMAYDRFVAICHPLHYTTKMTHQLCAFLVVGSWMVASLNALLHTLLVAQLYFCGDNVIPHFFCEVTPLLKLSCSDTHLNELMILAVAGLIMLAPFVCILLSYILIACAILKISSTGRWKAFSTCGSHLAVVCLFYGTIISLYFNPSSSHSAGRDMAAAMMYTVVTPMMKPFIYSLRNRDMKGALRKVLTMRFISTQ
# Procedure, shortened: as §1
# UniProt Q8VGC6 = target: T5, UniProt Q8VGC6
# T5 sequence (whole entry): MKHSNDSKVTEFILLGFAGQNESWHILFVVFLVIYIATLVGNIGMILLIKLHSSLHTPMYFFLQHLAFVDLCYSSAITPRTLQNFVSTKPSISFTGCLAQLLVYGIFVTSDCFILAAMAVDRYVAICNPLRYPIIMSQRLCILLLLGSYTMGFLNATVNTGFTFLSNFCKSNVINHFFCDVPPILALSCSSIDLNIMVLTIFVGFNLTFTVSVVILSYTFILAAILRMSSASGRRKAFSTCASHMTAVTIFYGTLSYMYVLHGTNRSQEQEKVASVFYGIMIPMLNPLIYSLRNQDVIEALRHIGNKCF
# Procedure, shortened: as §1
# UniProt Q8VGJ3 = target: T6, UniProt Q8VGJ3
# T6 sequence (whole entry): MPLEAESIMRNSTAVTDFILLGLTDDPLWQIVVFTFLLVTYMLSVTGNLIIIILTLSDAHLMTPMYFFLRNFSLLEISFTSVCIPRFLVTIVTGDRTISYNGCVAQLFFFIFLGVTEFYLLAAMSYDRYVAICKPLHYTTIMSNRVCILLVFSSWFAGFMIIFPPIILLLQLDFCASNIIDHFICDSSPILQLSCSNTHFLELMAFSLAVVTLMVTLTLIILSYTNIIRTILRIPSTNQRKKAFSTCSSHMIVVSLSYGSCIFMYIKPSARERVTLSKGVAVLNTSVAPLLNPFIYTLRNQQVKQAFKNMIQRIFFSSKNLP
# Procedure, shortened: as §1
# UniProt Q8VGL0 = target: T7, UniProt Q8VGL0
# T7 sequence (whole entry): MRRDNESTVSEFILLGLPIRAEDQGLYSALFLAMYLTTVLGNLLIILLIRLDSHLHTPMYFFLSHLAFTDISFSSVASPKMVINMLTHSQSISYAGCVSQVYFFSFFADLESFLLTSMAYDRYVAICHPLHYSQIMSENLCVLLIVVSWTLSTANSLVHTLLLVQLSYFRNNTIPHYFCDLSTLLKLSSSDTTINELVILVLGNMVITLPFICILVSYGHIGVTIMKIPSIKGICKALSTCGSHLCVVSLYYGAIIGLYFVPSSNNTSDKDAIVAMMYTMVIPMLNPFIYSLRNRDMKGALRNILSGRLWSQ
# Procedure, shortened: as §1
# UniProt Q8VG49 = target: T8, UniProt Q8VG49
# T8 sequence (whole entry): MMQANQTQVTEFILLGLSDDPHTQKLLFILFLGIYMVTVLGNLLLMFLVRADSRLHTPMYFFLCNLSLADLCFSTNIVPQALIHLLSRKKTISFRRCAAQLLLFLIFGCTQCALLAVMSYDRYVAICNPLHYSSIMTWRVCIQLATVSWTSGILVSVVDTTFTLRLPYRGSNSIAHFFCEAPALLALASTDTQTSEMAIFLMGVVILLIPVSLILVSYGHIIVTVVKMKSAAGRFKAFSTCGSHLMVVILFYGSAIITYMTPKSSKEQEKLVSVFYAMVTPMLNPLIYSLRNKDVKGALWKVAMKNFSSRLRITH
# Procedure, shortened: as §1
# UniProt Q8VG77 = target: T9, UniProt Q8VG77
# T9 sequence (whole entry): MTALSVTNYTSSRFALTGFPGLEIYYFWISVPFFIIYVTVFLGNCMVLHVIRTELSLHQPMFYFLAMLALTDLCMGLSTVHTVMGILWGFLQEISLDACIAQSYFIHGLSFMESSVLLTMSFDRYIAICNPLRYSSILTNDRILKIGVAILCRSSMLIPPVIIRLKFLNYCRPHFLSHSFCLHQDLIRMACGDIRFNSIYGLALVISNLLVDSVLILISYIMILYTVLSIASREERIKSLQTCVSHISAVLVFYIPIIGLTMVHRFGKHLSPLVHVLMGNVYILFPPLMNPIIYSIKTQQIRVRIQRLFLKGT
# Procedure, shortened: as §1
# UniProt Q8VG96 = target: T10, UniProt Q8VG96
# T10 sequence (whole entry): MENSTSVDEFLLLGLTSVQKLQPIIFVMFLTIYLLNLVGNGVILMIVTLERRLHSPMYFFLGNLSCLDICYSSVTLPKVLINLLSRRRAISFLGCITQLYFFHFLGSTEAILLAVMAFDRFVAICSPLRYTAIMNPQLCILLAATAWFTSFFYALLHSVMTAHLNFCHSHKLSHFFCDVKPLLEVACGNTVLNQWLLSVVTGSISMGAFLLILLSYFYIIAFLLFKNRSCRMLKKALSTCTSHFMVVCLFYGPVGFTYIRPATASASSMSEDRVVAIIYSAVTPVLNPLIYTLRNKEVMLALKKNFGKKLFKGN
# Procedure, shortened: as §1
# UniProt Q8VGD7 = target: T11, UniProt Q8VGD7
# T11 sequence (whole entry): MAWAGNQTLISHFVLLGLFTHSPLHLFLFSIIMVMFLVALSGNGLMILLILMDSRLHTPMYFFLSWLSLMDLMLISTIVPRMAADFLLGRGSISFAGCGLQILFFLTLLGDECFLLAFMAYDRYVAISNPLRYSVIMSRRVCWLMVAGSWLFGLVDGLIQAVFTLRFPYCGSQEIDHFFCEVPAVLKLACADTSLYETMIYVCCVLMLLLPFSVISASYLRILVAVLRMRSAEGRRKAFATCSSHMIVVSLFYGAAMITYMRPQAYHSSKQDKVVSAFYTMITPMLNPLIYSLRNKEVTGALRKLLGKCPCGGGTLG
# Procedure, shortened: as §1
# UniProt Q8VGH1 = target: T12, UniProt Q8VGH1
# T12 sequence (whole entry): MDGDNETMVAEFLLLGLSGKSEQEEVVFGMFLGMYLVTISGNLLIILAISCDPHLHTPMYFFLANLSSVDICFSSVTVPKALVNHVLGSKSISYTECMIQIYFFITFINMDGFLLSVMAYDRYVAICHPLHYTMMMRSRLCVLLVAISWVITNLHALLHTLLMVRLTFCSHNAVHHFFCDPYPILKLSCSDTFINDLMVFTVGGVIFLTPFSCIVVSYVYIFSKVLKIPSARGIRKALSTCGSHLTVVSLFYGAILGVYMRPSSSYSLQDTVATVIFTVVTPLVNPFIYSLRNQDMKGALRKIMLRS
# Procedure, shortened: as §1
# UniProt Q8VGJ1 = target: T13, UniProt Q8VGJ1
# T13 sequence (whole entry): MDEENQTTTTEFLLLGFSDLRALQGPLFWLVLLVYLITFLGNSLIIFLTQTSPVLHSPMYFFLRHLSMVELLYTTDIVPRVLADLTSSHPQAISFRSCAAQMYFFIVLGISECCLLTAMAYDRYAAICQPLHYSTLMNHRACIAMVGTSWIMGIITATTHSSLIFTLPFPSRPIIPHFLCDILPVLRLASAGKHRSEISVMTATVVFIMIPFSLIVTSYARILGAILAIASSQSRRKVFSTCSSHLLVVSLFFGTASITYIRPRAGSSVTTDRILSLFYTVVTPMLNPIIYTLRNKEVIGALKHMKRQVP
# Procedure, shortened: as §1
# UniProt Q8VGJ5 = target: T14, UniProt Q8VGJ5
# T14 sequence (whole entry): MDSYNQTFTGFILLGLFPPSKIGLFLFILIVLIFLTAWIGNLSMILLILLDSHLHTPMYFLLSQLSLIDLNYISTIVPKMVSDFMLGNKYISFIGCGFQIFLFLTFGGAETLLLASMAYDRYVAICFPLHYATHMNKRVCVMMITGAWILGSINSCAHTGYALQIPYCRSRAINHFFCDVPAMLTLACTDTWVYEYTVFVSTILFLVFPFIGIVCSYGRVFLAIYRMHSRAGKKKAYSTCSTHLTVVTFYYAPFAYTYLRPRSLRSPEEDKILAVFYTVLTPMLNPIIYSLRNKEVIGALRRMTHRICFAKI
# Procedure, shortened: as §1
# UniProt Q8VGL7 = target: T15, UniProt Q8VGL7
# T15 sequence (whole entry): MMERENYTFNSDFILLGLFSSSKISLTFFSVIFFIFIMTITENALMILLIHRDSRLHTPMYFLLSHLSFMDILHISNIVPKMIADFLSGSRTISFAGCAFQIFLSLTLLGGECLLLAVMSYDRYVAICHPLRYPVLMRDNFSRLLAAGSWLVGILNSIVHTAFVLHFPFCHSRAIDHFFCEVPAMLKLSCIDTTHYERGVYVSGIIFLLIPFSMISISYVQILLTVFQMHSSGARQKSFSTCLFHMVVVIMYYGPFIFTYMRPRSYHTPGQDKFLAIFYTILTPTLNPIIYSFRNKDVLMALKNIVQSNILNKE
# Procedure, shortened: as §1
# 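Further: active if original authors judged signal statistically different from baseline.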
Compound,odorant receptor agonist call (UniProt Q8VG27),odorant receptor agonist call (UniProt Q8VG53),odorant receptor agonist call (UniProt Q8VG64),odorant receptor agonist call (UniProt Q8VGB9),odorant receptor agonist call (UniProt Q8VGC6),odorant receptor agonist call (UniProt Q8VGJ3),odorant receptor agonist call (UniProt Q8VGL0),odorant receptor agonist call (UniProt Q8VG49),odorant receptor agonist call (UniProt Q8VG77),odorant receptor agonist call (UniProt Q8VG96),odorant receptor agonist call (UniProt Q8VGD7),odorant receptor agonist call (UniProt Q8VGH1),odorant receptor agonist call (UniProt Q8VGJ1),odorant receptor agonist call (UniProt Q8VGJ5),odorant receptor agonist call (UniProt Q8VGL7)
Cc1ccc(OC(=O)C(C)C)cc1,inactive,inactive,inactive,inactive,inactive,inactive,inactive,–,–,–,–,–,–,–,–
Cc1occc1SSc1ccoc1C,inactive,inactive,inactive,inactive,inactive,inactive,inactive,–,–,–,–,–,–,–,–
C1CCOC1,inactive,inactive,inactive,inactive,inactive,inactive,inactive,–,–,–,–,–,–,–,–
CCCCCC1=C(C)CCC1=O,inactive,inactive,inactive,inactive,inactive,inactive,inactive,inactive,inactive,inactive,inactive,inactive,inactive,active,active
CCCCC(=O)CC,inactive,inactive,inactive,inactive,active,inactive,inactive,inactive,inactive,inactive,inactive,inactive,inactive,active,inactive
CCCC(C)C(=O)OCC (configuration not stated),inactive,inactive,inactive,inactive,inactive,inactive,inactive,–,–,–,–,–,–,–,–
COc1ccccc1,inactive,inactive,inactive,inactive,inactive,inactive,inactive,–,–,–,–,–,–,–,–
CCCCCCC=CC=O,inactive,inactive,inactive,inactive,inactive,inactive,inactive,–,–,–,–,–,–,–,–
CCCCCOC(=O)CCC,inactive,inactive,inactive,inactive,inactive,inactive,inactive,–,–,–,–,–,–,–,–
CCCCCC(=Cc1ccccc1)C(OC)OC,inactive,inactive,inactive,inactive,inactive,inactive,inactive,–,–,–,–,–,–,–,–
Cc1ccc(C(C)C)cc1,inactive,inactive,inactive,inactive,inactive,inactive,inactive,–,–,–,–,–,–,–,–
CSSSC,inactive,inactive,inactive,inactive,inactive,inactive,inactive,–,–,–,–,–,–,–,–
C=C(C)C1CC=C(C)CC1 (configuration not stated),inactive,inactive,inactive,inactive,inactive,inactive,inactive,–,–,–,–,–,–,–,–
C=CC(=C)CCC=C(C)CCC=C(C)C,inactive,inactive,inactive,inactive,inactive,inactive,inactive,–,–,–,–,–,–,–,–
CC1(C)CC(=O)CC(=O)C1,inactive,inactive,inactive,inactive,inactive,inactive,inactive,–,–,–,–,–,–,–,–
CC=C(C)C=O,inactive,inactive,inactive,inactive,inactive,inactive,inactive,–,–,–,–,–,–,–,–
C=CC(=C)CCC=C(C)C,inactive,inactive,inactive,inactive,inactive,inactive,inactive,–,–,–,–,–,–,–,–
O=C(O)CCCCCCCCC(=O)O,inactive,inactive,inactive,inactive,inactive,inactive,inactive,–,–,–,–,–,–,–,–
